Measurements of several laboratories.
Protocols differ between the studies behind these lines.
Target: Aurora kinase C (AURKC, Homo sapiens, UniProt Q9UQB9)
Residues used in one study (Q9UQB9 1-309): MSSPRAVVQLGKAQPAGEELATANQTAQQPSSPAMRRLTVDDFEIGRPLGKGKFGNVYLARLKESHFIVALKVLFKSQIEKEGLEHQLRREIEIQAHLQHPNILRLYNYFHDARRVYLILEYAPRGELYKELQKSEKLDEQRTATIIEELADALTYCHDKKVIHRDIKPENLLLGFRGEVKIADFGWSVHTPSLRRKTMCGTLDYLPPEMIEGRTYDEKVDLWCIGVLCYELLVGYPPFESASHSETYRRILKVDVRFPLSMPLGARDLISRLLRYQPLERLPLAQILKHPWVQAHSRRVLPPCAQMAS

SMILES | effect on | action | technique | concentration | quantity | result
COc1cc(Nc2ncc(F)c(Nc3ccc4c(n3)NC(=O)C(C)(C)O4)n2)cc(OC)c1OC | binding | – | competition with immobilised ligand | 10 µM | inhibition | 95%
Cn1cncc1[C@](O)(COc1ccc(C#N)cc1-c1ccc(OC(F)(F)F)cc1)c1ccc(C#N)cc1 | cell-free assay | – | competition with immobilised ligand | 1 µM | remaining binding | 100%
Cn1cc(-c2cc(F)cc(N3CCn4c(cc5c4CCCC5)C3=O)c2CO)cc(Nc2ccc(N3CCN(C4COC4)CC3)cn2)c1=O | enzyme activity | inhibitor | – | 0.1 µM | inhibition | 5%
N#CC1(c2ccccn2)CCN(Cc2cc(C(=O)O)c(=O)n3ccccc23)CC1 | cell-free assay | – | competition with immobilised ligand | 1 µM | remaining binding | 94%
COc1ncccc1-c1cnn2ccc(N3CCN(C(=O)OC(C)C)CC3)nc12 | binding | – | competition with immobilised ligand | 1 µM | remaining binding | 56%
C#Cc1n[nH]c2c(-c3cn(C(C)c4ccccn4)c(=O)[nH]c3=O)cc(F)cc12 (stereo not shown) | enzyme activity | inhibitor | – | 1 µM | inhibition | 1.7%
CC(C)(C)c1cc(C=C(C#N)C#N)cc(Br)c1O | enzyme activity | inhibitor | – | 0.5 µM | remaining activity | 87.6%
Cn1cc(-c2cccc(N3CCc4c(sc5c4CC(C)(C)C5)C3=O)c2CO)cc(Nc2ccncn2)c1=O | enzyme activity | inhibitor | – | 1 µM | inhibition | 5%
Nc1ncc(-c2nc(N3CCOCC3)nc(N3CCOCC3)n2)c(C(F)F)n1 | binding | – | competition with immobilised ligand | 10 µM | remaining binding | 91%
O=c1[nH]c2ccccc2n1C1CCN(Cc2ccc(-c3[nH]c4cc5ncnc5cc4nc3-c3ccccc3)cc2)CC1 | cell-free assay | – | – | 0.5 µM | remaining signal | 96%
